Experimental data taken from ChEMBL document CHEMBL3808334, “Synthesis and in vitro evaluation of novel triazine analogues as anticancer agents and their interaction studies with bovine serum albumin” (Eur J Med Chem, 2016).

Assays:
Format in all cases: functional
NCI-H522 = assay: Growth inhibition of human NCI-H522 cells assessed as cell growth at 10^-7 M incubated for 48 hrs by sulforhodamine B assay; conditions: NCI-H522, 48 h, read-out: Activity
[1] = Growth inhibition of human Hs 578T cells incubated for 48 hrs by sulforhodamine B assay
Summary of the method: (§1)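 Cells were plated at 5,000–40,000 per well according to doubling time and preincubated 24 h at 37 °C in 5% CO2; time-zero plates were then TCA-fixed. Five concentrations (10-fold or ½-log dilutions, DMSO stock) were incubated 48 h. Cells were TCA-fixed, stained with 0.4% SRB and read at 515 nm. GI50 was taken where [(Ti−Tz)/(C−Tz)]×100 = 50.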

[2] = Growth inhibition of human HL-60(TB) cells assessed as cell growth at 10^-7 M incubated for 48 hrs by sulforhodamine B assay; conditions: HL-60, 48 h, read-out: Activity
Summary of the method: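 Cells plated at 5,000–40,000/well according to doubling time and preincubated 24 h at 37 °C, 5% CO₂, with time-zero plates TCA-fixed. Drugs were kept as DMSO concentrates at 400× the top concentration and diluted in medium with 50 µg/ml gentamicin. Five 10-fold or ½-log dilutions were run for 48 h, followed by SRB staining and A515. Percent growth = (Ti−Tz)/(C−Tz)×100, or (Ti−Tz)/Tz×100 when Ti<Tz.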

[3] = Growth inhibition of human SNB75 cells assessed as cell growth at 10^-4 M incubated for 48 hrs by sulforhodamine B assay; conditions: SNB-75, 48 h, read-out: Activity
[4] = Growth inhibition of human TK10 cells assessed as cell growth at 10^-5 M incubated for 48 hrs by sulforhodamine B assay; conditions: TK-10, 48 h, read-out: Activity
CCRF-CEM = assay: Growth inhibition of human CCRF-CEM cells assessed as cell growth at 10^-7 M incubated for 48 hrs by sulforhodamine B assay; conditions: read-out: Activity
Summary of the method: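 Leukemia line in the five-dose format: five concentrations from 10-fold or ½-log serial dilutions. Plated at 5,000–40,000 cells per well, preincubated 24 h, then compound added for 48 h at 37 °C, 5% CO₂. Sulforhodamine B absorbance read at 515 nm. Growth is computed against time-zero (Tz) and control (C) readings; GI₅₀ is where [(Ti−Tz)/(C−Tz)]×100 = 50.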

[5] = Growth inhibition of human OVCAR8 cells assessed as cell growth at 10^-8 M incubated for 48 hrs by sulforhodamine B assay; conditions: OVCAR-8, 48 h, read-out: Activity
M14 = assay: Growth inhibition of human M14 cells assessed as cell growth at 10^-6 M incubated for 48 hrs by sulforhodamine B assay; conditions: M14, 48 h, read-out: Activity
[6] = Growth inhibition of human HCT15 cells assessed as cell growth at 10^-6 M incubated for 48 hrs by sulforhodamine B assay; conditions: HCT-15, 48 h, read-out: Activity
Summary of the method: (§2)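 Cells seeded at 5,000–40,000/well according to doubling time and preincubated 24 h at 37 °C, 5% CO2. Time-zero plates were TCA-fixed. DMSO concentrate was diluted in medium with 50 µg/ml gentamicin to give five concentrations (10-fold or ½ log steps), then exposed 48 h. Cells were TCA-fixed, stained with 0.4% SRB and read at 515 nm. Percent growth was taken against time-zero and control; GI50, TGI and LC50 derived.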

SR = assay: Growth inhibition of human SR cells assessed as cell growth at 10^-7 M incubated for 48 hrs by sulforhodamine B assay; conditions: read-out: Activity
[7] = Growth inhibition of human COLO205 cells assessed as cell growth at 10^-7 M incubated for 48 hrs by sulforhodamine B assay; conditions: COLO 205, 48 h, read-out: Activity; summary of the method: as §2
[8] = Growth inhibition of human Caki1 cells assessed as cell growth at 10^-4 M incubated for 48 hrs by sulforhodamine B assay; conditions: CAKI-1, 48 h, read-out: Activity; summary of the method: as §2
[9] = Growth inhibition of human DU145 cells assessed as cell growth at 10^-4 M incubated for 48 hrs by sulforhodamine B assay; conditions: DU-145, 48 h, read-out: Activity; summary of the method: as §2
ACHN = assay: Growth inhibition of human ACHN cells assessed as cell growth at 10^-8 M incubated for 48 hrs by sulforhodamine B assay; conditions: read-out: Activity
Summary of the method: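 Five-dose assay: five concentrations from 10-fold or ½-log serial dilutions. Cells are plated at 5,000–40,000 per well according to doubling time, grown 24 h, then exposed 48 h at 37 °C, 5% CO₂. Fixed with cold 50% TCA (final addition) for 60 min at 4 °C and stained with 0.4% SRB in 1% acetic acid. Bound dye is solubilized in 10 mM Tris base and read at 515 nm. GI₅₀ is where [(Ti−Tz)/(C−Tz)]×100 = 50, with a time-zero plate as Tz.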

[10] = Growth inhibition of human PC3 cells assessed as cell growth at 10^-5 M incubated for 48 hrs by sulforhodamine B assay; conditions: PC-3, 48 h, read-out: Activity
KM12 = assay: Growth inhibition of human KM12 cells assessed as cell growth at 10^-4 M incubated for 48 hrs by sulforhodamine B assay; conditions: KM12, 48 h, read-out: Activity
[11] = Growth inhibition of human COLO205 cells assessed as cell growth at 10^-4 M incubated for 48 hrs by sulforhodamine B assay; conditions: COLO 205, 48 h, read-out: Activity; summary of the method: as §2
[12] = Growth inhibition of human HCT15 cells incubated for 48 hrs by sulforhodamine B assay; conditions: HCT-15, 48 h; summary of the method: as §2
[13] = Growth inhibition of human OVCAR3 cells assessed as cell growth at 10^-7 M incubated for 48 hrs by sulforhodamine B assay; conditions: OVCAR-3, 48 h, read-out: Activity
[14] = Growth inhibition of human OVCAR3 cells assessed as cell growth at 10 uM incubated for 48 hrs by sulforhodamine B assay; conditions: OVCAR-3, 48 h, read-out: Activity
[15] = Growth inhibition of human OVCAR4 cells assessed as cell growth at 10 uM incubated for 48 hrs by sulforhodamine B assay; conditions: OVCAR-4, 48 h, read-out: Activity
MCF7 = assay: Growth inhibition of human MCF7 cells assessed as cell growth at 10^-6 M incubated for 48 hrs by sulforhodamine B assay; conditions: MCF7, 48 h, read-out: Activity
[16] = Growth inhibition of human OVCAR5 cells assessed as cell growth at 10^-6 M incubated for 48 hrs by sulforhodamine B assay; conditions: OVCAR-5, 48 h, read-out: Activity
MDA-MB-435 = assay: Growth inhibition of human MDA-MB-435 cells incubated for 48 hrs by sulforhodamine B assay; conditions: MDA-MB-435, 48 h; summary of the method: as §1
[17] = read-out: LC50 (the source's name)
[18] = read-out: pLC50 (the source's name) (converted)

Structure (SMILES) | growth at 0.1 µM (NCI-H522) [%] | GI50 ([1]; read-out: GI50) [nM] | CC50 [1, 17] [nM] | TGI ([1]; read-out: TGI) [nM] | GI50 ([1]; read-out: pGI50 (converted)) [nM] | CC50 [1, 18] [nM] | TGI ([1]; read-out: pTGI (converted)) [nM] | growth at 0.1 µM [2] [%] | growth at 100 µM [3] [%] | growth at 10 µM [4] [%] | growth at 0.1 µM (CCRF-CEM) [%] | growth at 0.01 µM [5] [%] | growth at 1 µM (M14) [%] | growth at 1 µM [6] [%] | growth at 0.1 µM (SR) [%] | growth at 0.1 µM [7] [%] | growth at 100 µM [8] [%] | growth at 100 µM [9] [%] | growth at 0.01 µM (ACHN) [%] | growth at 10 µM [10] [%] | also measured
c1ccc(-c2nc(Nc3ccc(-c4nc5ccccc5[nH]4)cc3)nc(N3CCOCC3)n2)cc1 | 101 | 1890 | > 100000 | 6040 | 1910 | > 100000 | 6030 | 26 | -90 | -87 | 99 | 101 | 69 | 13 | 58 | 91 | -100 | -100 | 96 | -72 | growth at 100 µM (KM12): -86%; growth at 100 µM [11]: -74%; GI50 ([12]; read-out: GI50): 343 nM; TGI ([12]; read-out: TGI): 1540 nM; GI50 ([12]; read-out: pGI50 (converted)): 347 nM; TGI ([12]; read-out: pTGI (converted)): 1550 nM; growth at 0.1 µM [13]: 98%; growth at 10 µM [14]: -73.4%; growth at 10 µM [15]: -47.2%; growth at 1 µM (MCF7): 47%; growth at 1 µM [16]: 112%; GI50 (MDA-MB-435; read-out: GI50): 1760 nM; CC50 (MDA-MB-435; [17]): 6110 nM; TGI (MDA-MB-435; read-out: TGI): 3280 nM; GI50 (MDA-MB-435; read-out: pGI50 (converted)): 1780 nM; CC50 (MDA-MB-435; [18]): 6170 nM; TGI (MDA-MB-435; read-out: pTGI (converted)): 3310 nM
Fc1ccc(-c2nc(Nc3ccc(-c4nc5ccccc5[nH]4)cc3)nc(N3CCOCC3)n2)cc1 | 97 | 1760 | > 100000 | 6960 | 1780 | > 100000 | 6920 | 79 | -33 | -7 | 104 | 101 | 95 | 74 | 87 | 99 | -29 | 8 | 100 | -20 | growth at 100 µM (KM12): -37%; growth at 100 µM [11]: -57%; GI50 ([12]; read-out: GI50): 1670 nM; CC50 [12, 17]: > 100000 nM; TGI ([12]; read-out: TGI): 4780 nM; GI50 ([12]; read-out: pGI50 (converted)): 1660 nM; CC50 [12, 18]: > 100000 nM; TGI ([12]; read-out: pTGI (converted)): 4790 nM; growth at 0.1 µM [13]: 100%; growth at 10 µM [14]: 5.15%; growth at 10 µM [15]: 59.8%; growth at 1 µM (MCF7): 85%; growth at 1 µM [16]: 92%; GI50 (MDA-MB-435; read-out: GI50): 1940 nM; TGI (MDA-MB-435; read-out: TGI): 4040 nM; GI50 (MDA-MB-435; read-out: pGI50 (converted)): 1950 nM; TGI (MDA-MB-435; read-out: pTGI (converted)): 4070 nM
Clc1ccc(-c2nc(Nc3ccc(-c4nc5ccccc5[nH]4)cc3)nc(N3CCOCC3)n2)cc1 | 95 | 700 | > 100000 | 3020 | 708 | > 100000 | 3020 | 90 | -26 | -96 | 99 | 104 | 18 | -57 | -5 | 95 | -68 | -63 | 95 | -89 | growth at 100 µM (KM12): -67%; growth at 100 µM [11]: -44%; GI50 ([12]; read-out: GI50): 188 nM; TGI ([12]; read-out: TGI): 412 nM; GI50 ([12]; read-out: pGI50 (converted)): 191 nM; TGI ([12]; read-out: pTGI (converted)): 407 nM; growth at 0.1 µM [13]: 97%; growth at 10 µM [14]: -95.6%; growth at 10 µM [15]: -73.9%; growth at 1 µM (MCF7): -39%; growth at 1 µM [16]: 32%; GI50 (MDA-MB-435; read-out: GI50): 596 nM; TGI (MDA-MB-435; read-out: TGI): 1860 nM; GI50 (MDA-MB-435; read-out: pGI50 (converted)): 603 nM; TGI (MDA-MB-435; read-out: pTGI (converted)): 1860 nM
c1ccc2[nH]c(-c3ccc(Nc4nc(N5CCCCC5)nc(N5CCOCC5)n4)cc3)nc2c1 | 97 | 2560 | > 100000 | 8610 | 2570 | > 100000 | 8510 | 100 | -33 | -4 | 96 | 96 | 93 | 87 | 88 | 104 | -32 | 8 | 101 | -4 | growth at 100 µM (KM12): -40%; growth at 100 µM [11]: -69%; GI50 ([12]; read-out: GI50): 1880 nM; CC50 [12, 17]: > 100000 nM; TGI ([12]; read-out: TGI): 4380 nM; GI50 ([12]; read-out: pGI50 (converted)): 1860 nM; CC50 [12, 18]: > 100000 nM; TGI ([12]; read-out: pTGI (converted)): 4370 nM; growth at 0.1 µM [13]: 104%; growth at 10 µM [14]: 10.9%; growth at 10 µM [15]: 61.2%; growth at 1 µM (MCF7): 87%; growth at 1 µM [16]: 103%; GI50 (MDA-MB-435; read-out: GI50): 2060 nM; CC50 (MDA-MB-435; [17]): > 100000 nM; TGI (MDA-MB-435; read-out: TGI): 4590 nM; GI50 (MDA-MB-435; read-out: pGI50 (converted)): 2040 nM; CC50 (MDA-MB-435; [18]): > 100000 nM; TGI (MDA-MB-435; read-out: pTGI (converted)): 4570 nM
